Assays:
H9c2 = experiment: Cytotoxicity against rat H9c2 cells assessed as reduction in cell viability; assay type: cell-based
[1] = Selectivity index, ratio of IC50 for rat H9c2 cells to IC50 for antitrypanosomal activity against Trypanosoma cruzi Tulahuen trypomastigotes beta-galactosidase infected in rat H9c2 cells; assay type: toxicity, cell-based; settings: read-out: Ratio IC50
Trypanosoma cruzi [2] = experiment: Antitrypanosomal activity against Trypanosoma cruzi Tulahuen trypomastigotes beta-galactosidase infected in rat H9c2 cells measured after 72 hrs by DRAQ5 DNA dye based confocal microscopic analysis; assay type: functional, organism-based; settings: H9c2, 72 h
[3] = Intrinsic clearance in human liver microsomes at 0.5 uM in presence of NADPH measured up to 45 mins by UPLC/MS/MS analysis; assay type: ADME, Microsome; settings: 0.75 h
Outline: (§1)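 Compound at 0.5 μM was incubated with male CD1 mouse or human liver microsomes (0.5 mg/mL in 50 mM potassium phosphate, pH 7.4). The reaction was started with excess NADPH. Samples were taken at 0 and serial times up to 45 min, quenched in acetonitrile with internal standard and analysed by UPLC/MS/MS. Clint (mL/min/g tissue) was derived from t1/2 of parent remaining. Midazolam was the positive control.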

[4] = Intrinsic clearance in CD-1 mouse liver microsomes at 0.5 uM in presence of NADPH measured up to 45 mins by UPLC/MS/MS analysis; assay type: ADME, Microsome; settings: 0.75 h; outline: as §1
Trypanosoma cruzi [5] = experiment: Antitrypanosomal activity against Trypanosoma cruzi Tulahuen C4 trypomastigotes harboring beta-galactosidase infected in mouse 3T3 cells after 90 mins by luminescence based assay; assay type: functional, organism-based; settings: Tulahuen C4, NIH3T3, 1.5 h
[6] = Drug level in C57BL/6 mouse treated with 50 mg/kg, po N-(5-Fluoro-6-(trifluoromethyl)benzothiazol-2-yl)cyclopropanecarboxamide administered as suspension via gavage assessed as compound formation after 15 mins to 24 hrs by LC-MS/Ms analysis; assay type: ADME, organism-based; settings: in vivo
Outline: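 Female C57BL/6 mice (n=3) were gavaged with 50 mg/kg parent compound as a 1% methylcellulose suspension. Whole blood was sampled at 15, 30, 45 min and 1, 2, 4, 8 and 24 h, diluted 1/2 with water and frozen.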

| Compound | IC50 (H9c2) [µM] | selectivity ratio [1] | IC50 (Trypanosoma cruzi [2]) [nM] | CLH [3] [mL/min/g] | CLH [4] [mL/min/g] | IC50 (Trypanosoma cruzi [5]) [nM] | Drug metabolism [6] |
| --- | --- | --- | --- | --- | --- | --- | --- |
| N#Cc1cc2sc(NC(=O)C3CC3)nc2cc1F | > 50 | > 22 | 2300 | – | – | – | – |
| O=C(C1CC1)N(CCO)c1nc2ccc(Cl)cc2s1 | > 50 | 1 | > 50000 | – | – | – | – |
| CC(C)C(=O)Nc1nc2ccc(Cl)cc2s1 | > 50 | > 123 | 410 | – | – | – | – |
| CNS(=O)(=O)c1cc2sc(NC(=O)C3CC3)nc2cc1F | > 50 | > 2 | 26000 | – | – | – | – |
| CN(C(=O)C1CC1)c1nc2ccc(Cl)cc2s1 | > 50 | > 2 | 25000 | – | – | – | – |
| O=C(Nc1nc2cccc(Cl)c2s1)C1CC1 | > 50 | > 2 | 24000 | – | – | – | – |
| O=C(CC1CC1)Nc1nc2ccc(Cl)cc2s1 | > 50 | > 9 | 5400 | – | – | – | – |
| CCOc1ccc2nc(NC(=O)C3CC3)sc2c1 | > 50 | > 20 | 2500 | – | – | – | – |
| Cc1ccc2nc(NC(=O)C3CC3)sc2c1 | > 50 | > 11 | 4520 | – | – | – | – |
| O=C(Nc1nc2ccc(OC(F)(F)F)cc2s1)C1CC1 | 5 | 28 | 190 | – | – | – | – |
| O=C(Nc1nc2ccc(Cl)cc2s1)C1CC1 | > 50 | > 80 | 630 | 9.57 | 2.51 | 119 | – |
| CC(C)C(=O)Nc1nc2cc(F)c(C(F)(F)F)cc2s1 | > 50 | > 200 | 250 | – | – | – | – |
| CN(C)CCCN(C(=O)c1nc2ccccc2s1)c1nc2ccc(F)cc2s1 | – | – | – | – | – | 100 | – |
| FC(F)(F)c1ccc2nc(N/N=C/C3CC3)sc2c1 | 13 | 5 | 2400 | – | – | – | – |
| O=C(Nc1nc2cc(Cl)ccc2s1)C1CC1 | > 50 | > 158 | 320 | – | – | – | – |
| Nc1nc2cc(F)c(C(F)(F)F)cc2s1 | – | – | – | – | – | – | Metabolite_Detected |
| O=C(Nc1nc2ccc(Cl)cc2s1)C1COC1 | > 50 | > 11 | 4400 | – | – | – | – |
| CCCCN(C(=O)C1CC1)c1nc2ccc(Cl)cc2s1 | > 50 | 1 | > 50000 | – | – | – | – |
| Clc1ccc2nc(NCC3CC3)sc2c1 | > 50 | > 2 | 27000 | – | – | – | – |
| O=C(Nc1nc2ccc([N+](=O)[O-])cc2s1)C1CC1 | > 50 | > 1200 | 40 | 1.57 | 3.06 | – | – |
| O=C(Nc1nc2ccc(Cl)cc2s1)C1CCC1 | > 50 | > 38 | 1320 | – | – | – | – |

Source: ChEMBL document CHEMBL4321829, “Chagas Disease Drug Discovery: Multiparametric Lead Optimization against Trypanosoma cruzi in Acylaminobenzothiazole Series” (J Med Chem, 2019)
